Calls of active or inactive are those of the source. No cut-off for these calls is given here. Some results are limits rather than exact numbers.

In general, inhibition refers to how much of the control response was suppressed.

Assay [1] addresses Tripeptidyl-peptidase 2 (Mus musculus) (UniProt Q64514). Conditions: Brain, 5 uM.
Assay [2] concerns the target T1, Platelet-activating factor acetylhydrolase (Mus musculus) (UniProt Q60963).
T1 sequence (whole entry): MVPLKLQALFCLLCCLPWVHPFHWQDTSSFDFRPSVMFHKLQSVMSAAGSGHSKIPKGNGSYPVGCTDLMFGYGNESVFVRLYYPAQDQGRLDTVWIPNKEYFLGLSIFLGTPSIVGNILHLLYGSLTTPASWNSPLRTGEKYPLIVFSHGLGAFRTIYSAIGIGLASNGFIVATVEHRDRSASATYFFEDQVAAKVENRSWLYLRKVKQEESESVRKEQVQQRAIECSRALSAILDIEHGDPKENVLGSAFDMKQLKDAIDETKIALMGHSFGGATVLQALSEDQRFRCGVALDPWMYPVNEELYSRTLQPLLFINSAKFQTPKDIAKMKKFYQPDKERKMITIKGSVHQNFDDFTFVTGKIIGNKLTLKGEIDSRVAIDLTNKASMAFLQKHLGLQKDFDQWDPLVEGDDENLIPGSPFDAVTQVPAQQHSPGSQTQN
Particulars: Brain, 50 uM.

The target of assay [3] is T2, Fatty-acid amide hydrolase 1 (Mus musculus) (UniProt O08914).
T2 sequence (whole entry): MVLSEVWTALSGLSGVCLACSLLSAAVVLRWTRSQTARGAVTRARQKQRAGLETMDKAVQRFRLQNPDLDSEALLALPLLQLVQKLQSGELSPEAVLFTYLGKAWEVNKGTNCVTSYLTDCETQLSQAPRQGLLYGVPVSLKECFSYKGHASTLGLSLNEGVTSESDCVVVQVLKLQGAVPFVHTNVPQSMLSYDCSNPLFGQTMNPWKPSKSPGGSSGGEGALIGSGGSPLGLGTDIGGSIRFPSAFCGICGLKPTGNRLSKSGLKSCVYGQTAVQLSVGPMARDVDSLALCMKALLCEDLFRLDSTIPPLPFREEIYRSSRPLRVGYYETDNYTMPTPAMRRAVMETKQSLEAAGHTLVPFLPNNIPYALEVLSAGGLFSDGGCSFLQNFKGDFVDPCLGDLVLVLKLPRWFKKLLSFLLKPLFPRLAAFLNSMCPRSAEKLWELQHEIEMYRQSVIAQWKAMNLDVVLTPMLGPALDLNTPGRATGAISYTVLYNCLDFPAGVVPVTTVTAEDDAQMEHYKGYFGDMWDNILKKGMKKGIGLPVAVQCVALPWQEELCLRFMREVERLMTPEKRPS
The assay can be described thus: Inhibition of FAAH in mouse brain at 0.01 to 100 uM treated for 30 mins by SDS-PAGE using rhodamine-tagged FP probe. Type of assay: tissue-based. The essentials: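 Mouse brain membrane proteome preincubated with inhibitor across 0.01-100 μM for 30 min. A rhodamine-tagged fluorophosphonate probe (FP-Rh) was then added for 60 min. Samples were resolved by SDS-PAGE, and probe labeling of each hydrolase band was read by in-gel fluorescence scanning.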

Assay [4] concerns the target Acetylcholinesterase (Mus musculus) (UniProt P21836). The experiment in a line: Inhibition of AChE in mouse brain assessed as reduction in spectral count at 5 uM treated for 30 mins by ABPP-MudPIT assay relative to control. Type of assay: tissue-based. The procedure, abridged:
(§1)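 Mouse brain proteome was treated with inhibitor at the stated single concentration, or DMSO as control, for 30 min. FP-biotin (5 μM) was then added for 120 min, followed by avidin enrichment and LC-MS (ABPP-MudPIT). Runs were in triplicate. Only hydrolases with >15 average spectral counts in control were quantified. Blockade is the percent reduction in average spectral counts versus DMSO; >60% defined a target.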

Assay [5] concerns the target Hormone-sensitive lipase (Mus musculus) (UniProt P54310). The experiment in a line: Inhibition of HSL in mouse brain assessed as reduction in spectral count at 50 uM treated for 30 mins by ABPP-MudPIT assay relative to control. Type of assay: tissue-based. The essentials:
as §1

The target in assay [6] is T1, Platelet-activating factor acetylhydrolase (Mus musculus). The experiment in a line: Inhibition of PLA2g7 in mouse brain assessed as reduction in spectral count at 5 uM treated for 30 mins by ABPP-MudPIT assay relative to control. Type of assay: tissue-based. The essentials:
as §1

Assay [7] has as its target T3, Phosphatidylserine lipase ABHD16A (Mus musculus) (UniProt Q9Z1Q2).
T3 sequence (whole entry): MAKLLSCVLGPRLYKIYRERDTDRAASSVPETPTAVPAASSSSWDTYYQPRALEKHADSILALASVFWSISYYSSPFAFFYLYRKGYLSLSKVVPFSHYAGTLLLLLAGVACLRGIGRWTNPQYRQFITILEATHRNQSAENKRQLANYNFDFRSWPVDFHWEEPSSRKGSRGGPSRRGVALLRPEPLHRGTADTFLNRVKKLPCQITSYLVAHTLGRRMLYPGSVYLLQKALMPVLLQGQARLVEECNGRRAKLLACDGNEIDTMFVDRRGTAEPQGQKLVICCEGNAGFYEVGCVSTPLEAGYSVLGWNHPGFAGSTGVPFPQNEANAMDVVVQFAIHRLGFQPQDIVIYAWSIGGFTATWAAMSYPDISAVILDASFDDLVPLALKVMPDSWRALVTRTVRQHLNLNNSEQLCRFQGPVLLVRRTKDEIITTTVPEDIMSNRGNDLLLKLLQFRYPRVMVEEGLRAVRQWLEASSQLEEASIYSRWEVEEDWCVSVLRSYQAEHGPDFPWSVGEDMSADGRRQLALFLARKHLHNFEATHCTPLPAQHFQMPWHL
The experiment in a line: Inhibition of BAT5 in mouse brain assessed as reduction in spectral count at 50 uM treated for 30 mins by ABPP-MudPIT assay relative to control. Type of assay: tissue-based. The procedure, abridged: as §1

Assay [8] addresses T2, Fatty-acid amide hydrolase 1 (Mus musculus). The assay can be described thus: Inhibition of FAAH in mouse brain assessed as reduction in spectral count at 50 uM treated for 30 mins by ABPP-MudPIT assay relative to control. Type of assay: tissue-based. The essentials:
as §1

Assay [9] has as its target T4, Neutral cholesterol ester hydrolase 1 (Mus musculus) (UniProt Q8BLF1).
T4 sequence (whole entry): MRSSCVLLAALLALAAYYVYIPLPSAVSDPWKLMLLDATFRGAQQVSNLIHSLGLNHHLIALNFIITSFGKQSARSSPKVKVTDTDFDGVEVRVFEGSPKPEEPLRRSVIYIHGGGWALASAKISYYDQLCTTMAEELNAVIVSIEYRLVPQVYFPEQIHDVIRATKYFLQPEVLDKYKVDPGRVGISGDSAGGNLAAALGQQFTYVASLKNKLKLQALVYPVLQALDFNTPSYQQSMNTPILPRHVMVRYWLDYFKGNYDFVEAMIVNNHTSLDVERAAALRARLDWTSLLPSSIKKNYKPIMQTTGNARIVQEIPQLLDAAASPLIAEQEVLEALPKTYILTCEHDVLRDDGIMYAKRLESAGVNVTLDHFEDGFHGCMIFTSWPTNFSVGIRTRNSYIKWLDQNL
The assay can be described thus: Inhibition of KIAA1363 in mouse brain assessed as reduction in spectral count at 50 uM treated for 30 mins by ABPP-MudPIT assay relative to control. Type of assay: tissue-based. The essentials: as §1

The target of assay [10] is T1, Platelet-activating factor acetylhydrolase (Mus musculus). The experiment in a line: Inhibition of PLA2g7 in mouse brain by LC-MS analysis. Type of assay: tissue-based.
For assay [11], the target named is Acetylcholinesterase (Mus musculus) (UniProt P21836). The assay can be described thus: Inhibition of AChE in mouse brain by LC-MS analysis. Type of assay: tissue-based.
Sequence of Acetylcholinesterase (Mus musculus) (P21836 whole entry): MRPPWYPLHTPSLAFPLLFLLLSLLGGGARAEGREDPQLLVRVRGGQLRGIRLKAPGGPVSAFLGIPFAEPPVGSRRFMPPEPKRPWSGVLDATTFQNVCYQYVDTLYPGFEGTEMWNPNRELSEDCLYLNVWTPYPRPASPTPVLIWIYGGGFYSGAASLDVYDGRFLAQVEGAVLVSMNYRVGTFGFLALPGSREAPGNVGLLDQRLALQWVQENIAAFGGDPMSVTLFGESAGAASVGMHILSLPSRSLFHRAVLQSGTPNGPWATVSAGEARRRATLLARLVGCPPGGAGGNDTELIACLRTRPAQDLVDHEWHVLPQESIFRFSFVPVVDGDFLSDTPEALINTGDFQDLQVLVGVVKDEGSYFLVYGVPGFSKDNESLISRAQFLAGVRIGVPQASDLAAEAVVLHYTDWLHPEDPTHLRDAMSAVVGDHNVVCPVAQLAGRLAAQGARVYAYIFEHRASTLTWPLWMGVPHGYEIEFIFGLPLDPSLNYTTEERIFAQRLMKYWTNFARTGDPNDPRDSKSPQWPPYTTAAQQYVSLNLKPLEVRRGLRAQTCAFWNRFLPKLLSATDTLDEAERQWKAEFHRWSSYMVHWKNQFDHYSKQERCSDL

Sequence of Tripeptidyl-peptidase 2 (Mus musculus) (Q64514 whole entry): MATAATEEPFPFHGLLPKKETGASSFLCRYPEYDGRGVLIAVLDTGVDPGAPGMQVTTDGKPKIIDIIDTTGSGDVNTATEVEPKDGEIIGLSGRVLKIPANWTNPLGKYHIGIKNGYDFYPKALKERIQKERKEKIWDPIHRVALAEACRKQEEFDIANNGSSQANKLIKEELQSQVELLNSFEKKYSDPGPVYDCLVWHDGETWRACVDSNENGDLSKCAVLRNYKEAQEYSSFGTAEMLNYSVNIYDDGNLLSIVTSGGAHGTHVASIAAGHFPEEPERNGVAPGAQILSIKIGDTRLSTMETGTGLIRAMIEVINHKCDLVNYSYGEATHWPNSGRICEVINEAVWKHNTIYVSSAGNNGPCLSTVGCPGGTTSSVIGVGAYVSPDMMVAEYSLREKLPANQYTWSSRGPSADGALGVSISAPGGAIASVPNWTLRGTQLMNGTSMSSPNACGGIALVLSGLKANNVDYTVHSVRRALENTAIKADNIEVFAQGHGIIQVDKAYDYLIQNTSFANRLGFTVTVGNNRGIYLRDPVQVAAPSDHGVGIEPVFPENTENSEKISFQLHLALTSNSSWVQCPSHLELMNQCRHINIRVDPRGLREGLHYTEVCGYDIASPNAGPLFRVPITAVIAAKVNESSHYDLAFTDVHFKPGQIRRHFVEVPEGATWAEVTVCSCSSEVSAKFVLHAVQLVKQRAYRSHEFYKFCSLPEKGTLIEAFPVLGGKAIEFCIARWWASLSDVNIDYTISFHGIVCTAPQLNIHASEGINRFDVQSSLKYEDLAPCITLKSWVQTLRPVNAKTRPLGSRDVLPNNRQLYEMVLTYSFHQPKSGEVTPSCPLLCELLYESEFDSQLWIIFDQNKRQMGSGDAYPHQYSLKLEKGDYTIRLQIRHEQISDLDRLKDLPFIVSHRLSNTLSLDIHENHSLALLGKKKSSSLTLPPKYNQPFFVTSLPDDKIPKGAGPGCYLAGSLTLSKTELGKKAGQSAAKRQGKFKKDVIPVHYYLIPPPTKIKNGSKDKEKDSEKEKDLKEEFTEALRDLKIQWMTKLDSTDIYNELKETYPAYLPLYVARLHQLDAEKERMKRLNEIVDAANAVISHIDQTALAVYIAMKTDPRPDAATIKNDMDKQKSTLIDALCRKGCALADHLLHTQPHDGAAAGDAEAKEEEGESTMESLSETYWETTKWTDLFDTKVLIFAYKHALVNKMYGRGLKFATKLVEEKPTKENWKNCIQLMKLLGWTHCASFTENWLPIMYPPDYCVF
Sequence of Hormone-sensitive lipase (Mus musculus) (P54310 whole entry): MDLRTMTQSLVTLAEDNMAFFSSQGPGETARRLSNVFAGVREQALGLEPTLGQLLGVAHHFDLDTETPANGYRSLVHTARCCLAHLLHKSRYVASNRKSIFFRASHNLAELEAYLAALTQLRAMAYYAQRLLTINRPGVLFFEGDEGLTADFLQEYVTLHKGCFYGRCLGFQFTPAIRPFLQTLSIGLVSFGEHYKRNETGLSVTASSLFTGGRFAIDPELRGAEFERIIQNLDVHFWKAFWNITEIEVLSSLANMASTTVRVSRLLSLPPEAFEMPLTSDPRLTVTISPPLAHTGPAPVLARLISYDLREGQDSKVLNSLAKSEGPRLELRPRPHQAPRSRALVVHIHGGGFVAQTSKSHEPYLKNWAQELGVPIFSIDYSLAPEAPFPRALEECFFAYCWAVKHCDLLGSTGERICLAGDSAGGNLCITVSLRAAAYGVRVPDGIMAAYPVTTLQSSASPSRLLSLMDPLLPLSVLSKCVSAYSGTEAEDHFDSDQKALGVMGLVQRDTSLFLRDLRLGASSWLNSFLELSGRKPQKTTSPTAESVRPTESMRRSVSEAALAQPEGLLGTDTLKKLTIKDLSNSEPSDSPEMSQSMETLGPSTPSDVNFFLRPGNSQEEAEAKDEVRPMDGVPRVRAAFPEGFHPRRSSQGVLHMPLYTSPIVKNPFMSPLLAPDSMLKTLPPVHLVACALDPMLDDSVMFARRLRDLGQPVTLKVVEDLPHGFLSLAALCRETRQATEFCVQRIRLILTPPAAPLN

On to `CCCCCCCCCCC[C@@H](C[C@@H]1OC(=O)[C@H]1CCCCCC)OC(=O)[C@H](CC(C)C)NC=O` [ORLISTAT], for which the inhibition in [1] and in [2] was over 60% each time. In assay [3], the result was Active.
Turning to `O=C(NCCCCCCNC(=O)ON=C1CCCCC1)ON=C1CCCCC1`, the inhibition in assay [4] was over 60%; in [5], under 60%; in assay [6] it was over 60%; in assay [7], over 60%; in assay [8], over 60%; in assay [9], over 60%. The result in [3], in assay [10] and in assay [11] was Active.

The values above are taken from ChEMBL document CHEMBL1151781, “Selectivity of inhibitors of endocannabinoid biosynthesis evaluated by activity-based protein profiling” (Bioorg Med Chem Lett, 2008).
